Source: ChEMBL document CHEMBL1138733, “Chimeric cyclodepsipeptides as mimetics for the anthelmintic PF1022A” (2004)

Columns and labels:
Bos taurus [1] = experiment: anthelmintic activity as the percent reduction in faecal egg count in sheep infected with 5000 Haemonchus contortus L3 larvae at 0.1 mg/kg; assay type: functional, Ovis aries, Feces
Method in brief: (§1)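 Merino or Schwarzkopf sheep (25–35 kg) infected with 5000 H. contortus L3, dosed after the pre-patency period, orally in gelatine capsules or intravenously. Faecal egg counts by Wetzel-modified McMaster method, per gram of fresh faeces, at regular intervals before and after treatment. Activity as eggs per gram and percent reduction versus pretreatment. Untreated controls sampled at matching times.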

Bos taurus [2] = experiment: anthelmintic activity as the eggs per gram of faeces in sheep infected with 5000 Haemonchus contortus L3 larvae at 0.1 mg/kg; assay type: functional, Ovis aries, Feces; method in brief: as §1
Haemonchus contortus [3] = experiment: anthelmintic activity as the eggs per gram of faeces in sheep infected with 5000 Haemonchus contortus L3 larvae at 0.01 mg/kg
Haemonchus contortus [4] = experiment: anthelmintic activity as the percent reduction in faecal egg count in sheep infected with 5000 Haemonchus contortus L3 larvae at 0.01 mg/kg

SMILES	Reduction (Bos taurus [1]) [%]	Activity (Bos taurus [2]) [eggs/g]	Activity (Haemonchus contortus [3]) [eggs/g]	Reduction (Haemonchus contortus [4]) [%]
CC(C)C[C@H]1C(=O)O[C@H](Cc2ccccc2)C(=O)N(C)[C@@H](CC(C)C)C(=O)O[C@H](C)C(=O)N(C)[C@@H](CC(C)C)C(=O)O[C@H](Cc2ccccc2)C(=O)N(C)[C@@H](CC(C)C)C(=O)O[C@H](C)C(=O)N1C	100	0	573	43
CC(C)C[C@H]1C(=O)N[C@H]2CCC3SC[C@@H](C(=O)O[C@H](C)C(=O)N(C)[C@@H](CC(C)C)C(=O)O[C@H](Cc4ccccc4)C(=O)N(C)[C@@H](CC(C)C)C(=O)O[C@H](C)C(=O)N1C)N3C2=O (stereo partly drawn)			83	95
CC(C)C[C@H]1C(=O)O[C@H](Cc2ccccc2)C(=O)N(C)[C@@H](CC(C)C)C(=O)O[C@H](C)C(=O)N(C)[C@@H](CC(C)C)C(=O)N2CCC[C@@H]2C(=O)N2CCC[C@H]2C(=O)O[C@H](C)C(=O)N1C			50	98
